# Laboratory results as given in ChEMBL document CHEMBL3593214, “ent-Abietane-Type and Related Seco-/Nor-diterpenoids from the Rare Chloranthaceae Plant Chloranthus sessilifolius and Their Antineuroinflammatory Activities” (J Nat Prod, 2015).
# Key:
# [1] = Antineuroinflammatory activity in mouse BV2 cells assessed as inhibition of LPS-stimulated nitric oxide production preincubated for 4 hrs followed by LPS challenge measured after 24 hrs by Griess assay; assay type: functional, cell-based; details: BV-2
# Method in brief: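 BV-2 mouse microglia (ATCC) kept in DMEM with 1800 mg/L NaHCO3, 10% FBS and penicillin/streptomycin at 37 °C, 5% CO2. Cells were pretreated 4 h with 3.125–100 μM, then LPS 1 μg/mL for 24 h. Supernatant nitrite was measured by Griess reagent at 540 nm against a NaNO2 standard curve. IC50 is the concentration giving 50% inhibition; mean ± SD of three independent experiments.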
# [2] = Cytotoxicity against mouse BV2 cells assessed as cell viability at 50 uM by MTT assay relative to control; assay type: cell-based, BV-2; details: read-out: Activity
# Method in brief: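 MTT colorimetric read-out on BV-2 microglia in DMEM/10% FBS at 37 °C, 5% CO2, after treatment at 50 μM. Viability is expressed as percent of untreated control cells; mean ± SD.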
IC50 [1] [µM],SMILES,viability at 50 µM [2] [%]
> 100,CC(C)C(=O)[C@@H]1C[C@@H]2C(=CC[C@@H]3C(C)(C)[C@H](O)CC[C@@]23C)[C@H]1O,–
7.4,CC(C)[C@@]1(O)C=C2C(=O)C[C@@H]3[C@@](C)(CO)CCC[C@@]3(C)[C@@H]2CC1,96.8
> 100,CC(C)(O)c1ccc2c(c1)C(=O)C=C1C(C)(C)[C@H](O)CC[C@]12C,–
> 100,CC(C)C(=O)[C@H]1C[C@@H]2C(=CC[C@@H]3C(C)(C)[C@H](O)CC[C@@]23C)[C@H]1O,–
8.3,CO[C@]1(C(C)C)C=C2C(=O)C[C@@H]3C(C)(C)[C@H](O)CC[C@@]3(C)[C@@H]2CC1,96.7
> 100,CC(C)C(=O)CC[C@@H]1CC(=O)C[C@@H]2C(C)(C)[C@H](O)CC[C@@]12C,–
37.7,CC(C)[C@@]1(O)C=C2C(=O)C[C@@H]3C(C)(C)[C@H](O)CC[C@@]3(C)[C@@H]2C[C@H]1O,98.4
> 100,CC1(C)[C@H](O)CC[C@@]2(C)[C@@H]3CCC(=O)C=C3[C@H](O)C[C@H]12,–
> 100,CC1(C)[C@H](O)CC[C@@]2(C)[C@@H]3CCC(=O)C=C3[C@@H](O)C[C@H]12,–
17.8,CC(C)(O)c1ccc2c(c1)CC[C@@H]1C(C)(C)[C@H](O)CC[C@@]21C,95.4
> 100,CC(C)C1=CC(=O)[C@@]2(CC1)OC(=O)C[C@@H]1C(C)(C)[C@H](O)CC[C@]12C,–
> 100,CC(C)[C@]1(O)C=C2C(=O)C[C@@H]3C(C)(C)[C@H](O)CC[C@@]3(C)[C@@H]2CC1,–
43.9,CC(C)c1ccc2c(c1)[C@H](O)C[C@@H]1C(C)(C)[C@H](O)CC[C@@]21C,94.7
14.4,CNC(=N)NCCC[C@H](N)C(=O)O [TILARGININE],98.5
> 100,CC(C)C(=O)CC[C@@H]1C(C=O)=C[C@@H](O)[C@@H]2C(C)(C)[C@H](O)CC[C@@]12C,–
> 100,CC(C)[C@]1(O)C=C2C(=O)C=C3C(C)(C)[C@H](O)CC[C@@]3(C)[C@@H]2CC1,–
> 100,CC1(C)[C@H](O)CC[C@@]2(C)[C@@H]3CC[C@@](O)(C(C)(C)O)C=C3C(=O)C[C@H]12,–
